About 460 (18%) of roughly 2,500 compounds were called active. The list is a sample of the results. Values without a mark were called inactive.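 How the source made its calls: active means mean activation above a cutoff of low control average plus 3 SD from the earlier screen (cut at about 12% in these data); inactive means the rest.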
Assay: compound fluorescence interference without thin filaments, confirmation, artefact control for cardiac RTF calcium sensitizer project, biochemical (AID 504382)
Settings: IANBD fluorescence interference counterscreen, buffer, EC20 Ca2+; at 7.2 µM; stronger effect = higher value; scaled: EC20 calcium 0, EC100 calcium 100
Outline: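 Medium: MOPS/KCl/MgCl2/EGTA/NTA/DTT buffer, pH 7.2 | Reagent: EC20 calcium, 0.472 mM | Compound dosing: 7.2 µM single dose | Times: 15 min compound exposure at 25 °C | Signal: Fluorescence, 480/540 nm | Measure: Interference relative to controls | Repeats: Triplicate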

SMILES	fluorescence artifact activation
COC(=O)c1ccc(-c2ccc(F)cc2)nc1C	-0.07%
Cn1cc(C2=C(c3ccc(Cl)cc3Cl)C(=O)NC2=O)c2ccccc21	12.7% (active)
O=C(NC(NC(=S)Nc1ccccc1C(=O)O)C(Cl)(Cl)Cl)c1ccco1 (stereo not drawn)	0%
Cc1cc2c(cc1S(=O)(=O)CCC(=O)NCCc1ccccc1)OCC(=O)N2	11.3%
O=[N+]([O-])c1ccc(C2=NN(c3ccccc3)C(c3ccco3)C2)cc1 (stereo not drawn)	-0.01%
O=C1NC2=C(C(=O)CCC2)C(c2ccccc2Cl)N1 (stereo not drawn)	0.2%
CC1CC(C)CN(C(=O)COC(=O)CCc2nc3ccccc3c(=O)[nH]2)C1 (stereo not drawn)	-0.03%
CCC(C(=O)O)N1C(=O)/C(=C/c2cccn2C)SC1=S (stereo not drawn)	4.17%
COc1ccc2[nH]c(C(=O)N3CCC(Cc4ccccc4)CC3)cc2c1	0.13%
CS(=O)(=O)N(CC(=O)O)Cc1cccc(CN(CC(=O)O)S(C)(=O)=O)c1	0.86%
CC(=O)NCC(O)c1ccc([N+](=O)[O-])cc1 (stereo not drawn)	-0.01%
COc1ccc(C2C(C#N)=C(N)N(c3cccnc3)C3=C2C(=O)CCC3)cc1Cn1cc([N+](=O)[O-])cn1 (stereo not drawn)	4.77%
N#Cc1c(NC(=O)C2CC=CCC2C(=O)O)sc2c1CCCCCC2 (stereo not drawn)	0.67%
CCN(CC)c1ccc(/C=C/c2cc(-c3ccccc3)c3ccccc3n2)cc1	3.44%
CCOc1ccc(C(=O)NCC(=O)Nc2ncccc2C)cc1OCC	1.27%
COc1ccccc1CNc1cc(C)ccc1C	415% (active)
COc1ccc2cc(C(=O)N/N=C/c3sc4ccccc4c3O)ccc2c1	93.2% (active)
CCN(CC)c1ccc2c(Cl)c(Br)c(=O)oc2c1	0.1%
N#Cc1cc(C(=O)c2ccccc2O)cn(-c2nccs2)c1=O	12.1% (active)
COc1ccc2[nH]c3c(c2c1)CCN1C(=O)C(CC(=O)NCCCn2ccnc2)C[C@H](C(=O)N2CCCCC2)[C@@]31C (stereo partly drawn)	-0.02%
Cn1cc(/C=C/c2cc[n+](C)cc2)c2cc(Cl)ccc21	0.1%
CC[n+]1c(/C=C2\Sc3ccccc3N2C)ccc2cccc(C)c21	0.11%

SMILES	fluorescence artifact activation
CCn1c(Cc2ccccc2)nnc1SCC(=O)OC(C)C	0.3%
COc1ccc(CC/C(C)=N\NC(N)=O)cc1	1.07%
CN1CCCc2cc3c(C(F)(F)F)cc(=O)oc3nc21	1.21%
Cc1ccccc1OCCC(=O)Nc1cc(S(=O)(=O)N2CCCCC2)ccc1N1CCN(C)CC1	4.83%
O=C(O)c1ccc(NC(=S)NC(=O)c2ccc(-c3ccccc3)cc2)cc1	9.94%
COc1ccc(N2C(N)=NC(N)=NC2(C)C)cc1	-0.01%
Cc1cc(S(=O)(=O)N2CCCC(C(=O)Nc3ccc(C(=O)O)cc3)C2)ccc1Cl (stereo not drawn)	1.39%
CCOc1ccc2ccccc2c1CNCCN1CCOCC1	9.02%
COc1cc(OC)c(C(=O)NC2CCCCCC2)cc1OC	-0.01%
O=C1OCC/C1=C\c1ccccc1O	-0.06%
O=C1c2cccc3cccc(c23)C(=O)N1CC1CCN(S(=O)(=O)c2ccc(F)cc2)CC1	34.6% (active)
CCc1ccccc1SCc1noc(C(=O)NCC2CCCO2)c1C(=O)O (stereo not drawn)	0.19%
Cc1noc(NS(=O)(=O)c2ccc(NC(=O)CSc3nc4c(cc3C#N)CCC4)cc2)c1C	0.31%
C/C(=C\C=C(C#N)C#N)c1cc(C#N)c(N)o1	3.09%
COc1ccc(OC)c(-n2nnnc2SCC(=O)NCCc2ccccc2)c1	3.03%
O=C(CCc1ccc(S(=O)(=O)N2CCOCC2)cc1)OCC(=O)c1ccccc1	6.03%
CN1CCN(CCNC(=O)Nc2ccc(Cl)cc2)CC1	3.25%
O=C(c1c[nH]c(C(=O)C(Cl)(Cl)Cl)c1)c1c(F)cccc1F	1460% (active)
CCOc1ccc(N(C(=O)CNC(=O)c2ccco2)C(C(=O)NC2CCCC2)c2ccncc2)cc1 (stereo not drawn)	0.08%
CC(=O)Nc1cccc(C(=O)/C=C/c2ccc(N(C)C)cc2)c1	6.61%
NC(N)=NCc1cccc(I)c1	0.57%
COC(=O)c1ccc(S(=O)(=O)N(CCO)Cc2ccccc2)n1C	-0.01%

SMILES	fluorescence artifact activation
O=C(N/N=C/c1c(O)ccc2ccccc12)c1cccc(C(F)(F)F)c1	53.1% (active)
CCCOc1ccc(C2C(C(=O)/C=C/c3ccco3)=C(O)C(=O)N2CCN2CCOCC2)cc1OC (stereo not drawn)	9.14%
Cn1cccc1/C=C1\SC(=S)N(NC(=O)c2ccc(Cl)cc2)C1=O	0.86%
CN1/C(=C\C(=O)c2ccco2)C(C)(C)c2ccccc21	-0.02%
CCSC1=N/C(=C\C=C2/Oc3ccccc3N2CC)C(=O)S1	9.59%
COc1ccccc1C(=O)Nc1nnn(C)n1	-0.09%
COc1ccc(C2C(C(=O)c3ccccc3)N3c4ccccc4C=CC3C2[N+](=O)[O-])cc1 (stereo not drawn)	10.3%
COc1ccccc1-c1nnc(SCc2nc3ccccc3s2)n1C	7.19%
COc1ccc(C(=O)O)cc1S(=O)(=O)NCCc1ccccn1	0.58%
CCCOc1ccc(C2C(C(=O)c3ccc(C)o3)=C(O)C(=O)N2CCCn2ccnc2)cc1 (stereo not drawn)	20.7% (active)
COc1cccc(S(=O)(=O)Nc2cccc(C(=O)N3CCCCCC3)c2)c1	0.03%
COc1cc(/C=C/C(=O)/C=C(O)/C=C/c2ccc(O)c(OC)c2)ccc1O	110% (active)
CCOC(=O)CSc1nc2c(c(=O)n(C)c(=O)n2C)n1Cc1ccccc1F	502% (active)
S=C1NC2=C(CCC/C2=C\c2ccccc2)C(c2ccccc2)N1 (stereo not drawn)	0.06%
C=CCn1c(=O)[nH]c2nc3cc(N=CN(C)C)c(C)cc3nc2c1=O	16.2% (active)
Cc1ccc2c(c1)c(/C=C/c1cc[n+](C)cc1)c(C)n2C	1.43%
NC(=O)c1c(NC(=O)C2COc3ccccc3O2)sc2c1CCN(Cc1ccccc1)C2 (stereo not drawn)	0.08%
CCNc1cccc2c1C(=O)N(C)C2=O	0.15%
CC1CCN(S(=O)(=O)c2ccc(N=NC3=C(O)CC(C)(C)CC3=O)cc2)CC1	1.03%
Cc1ccc(-c2csc(NC(=O)CSc3nc4ccccc4o3)n2)cc1	0.77%
O=C1NC(=NCc2ccccc2)S/C1=C\c1ccccc1	14.6% (active)
O=C(Nc1ccccc1F)C(=Cc1sc(N2CCOCC2)nc1-c1ccccc1)C(=O)Nc1ccccc1F	0.15%

SMILES	fluorescence artifact activation
CN(C)Cc1c(O)ccc2c1O/C(=C\C=C\c1ccccc1)C2=O	0.37%
N#C/C(=C(/O)COC(=O)COc1ccc(Cl)cc1)c1nc2ccccc2[nH]1	0%
COCCn1c(SCC#N)nnc1-c1ccc([N+](=O)[O-])cc1	-0.11%
N#C/C(=C\C=C\c1ccccc1)c1nc(-c2ccc3c(c2)OCO3)cs1	0.13%
COc1ccc(-c2c(C#N)c(N)nc3sc(C(=O)c4ccccc4)c(N)c23)cc1	0.01%
COC(=O)c1ccc(Oc2c(F)c(F)nc(N3CCOCC3)c2F)cc1	-0.07%
Cc1cc(C)cc(C(=O)NC(CC(N)=O)c2ccc(N3CCCCCC3)c([N+](=O)[O-])c2)c1 (stereo not drawn)	0.1%
CCC1(CC)C(=O)Nc2ccccc21	-0.02%
CCCCN=C1N/C(=C\c2ccco2)C(=O)N1c1ccccc1	78.2% (active)
Cc1ccc(S(=O)(=O)c2cccc(S(=O)(=O)N3CCOCC3)c2)cc1S(=O)(=O)N1CCOCC1	6.87%
O=C(/C=C/c1cn(CC(O)CN2CCCCC2)c2ccccc12)c1cccs1 (stereo not drawn)	14.5% (active)
Cc1occc1C(=O)Nc1cccc([N+](=O)[O-])c1	11.4%
CCc1ccc(Nc2n[n+](-c3ccccc3)c(-c3ccc(N(CC)CC)cc3)s2)cc1	-0.01%
CCN(CC)c1ccc2cc(C(=O)NCc3ccc(F)cc3)c(=N)oc2c1	17.9% (active)
CN(C)c1ccc(/C=C/c2cc[n+](C)cc2)cc1	14.5% (active)
C[C@@H](C(=O)N1CCNCC1)n1cc(CCCN=C(N)N)nn1	29.3% (active)
CC(C)NC(=O)C1CCCN(c2nnc(-n3cccc3)s2)C1 (stereo not drawn)	316% (active)
COc1ccc(S(=O)(=O)N(CC(C)C)C2CCS(=O)(=O)C2)cc1OC (stereo not drawn)	2.69%
CCOc1ccc(N2C(=O)CC(SCc3nc4ccccc4[nH]3)C2=O)cc1 (stereo not drawn)	0.12%
Cn1cccc1/C=C1\CCC/C(=C\c2cccn2C)C1=O	0.94%
O=C1CCC[C@@H]2C[C@@]3(C[C@@H]4CCN1[C@H]24)Nc1cc([N+](=O)[O-])ccc1NC3=NC1CCCCC1	10.3%
O=C(Nn1cnnc1)c1cc([N+](=O)[O-])cc([N+](=O)[O-])c1	0.03%

Reference: PubChem BioAssay AID504382 (The Scripps Research Institute Molecular Screening Center, 2011)
